Assay results taken from ChEMBL document CHEMBL1125214, “Synthesis and adenosine receptor affinity of a series of pyrazolo[3,4-d]pyrimidine analogues of 1-methylisoguanosine” (J Med Chem, 1991).

How the values were obtained:
[1] = Hydrophobicity index measured by retention time on a reverse phase HPLC column.; type: ADME
Adenosine receptor A1 [2] = molecular target: T1, Adenosine receptor A1 (Rattus norvegicus, UniProt P25099); assay: Inhibitory concentration against R[3H]-N6-PIA binding to adenosine A1 receptor in rat whole brain membrane; type: cell membranes
T1 sequence (P25099 whole entry): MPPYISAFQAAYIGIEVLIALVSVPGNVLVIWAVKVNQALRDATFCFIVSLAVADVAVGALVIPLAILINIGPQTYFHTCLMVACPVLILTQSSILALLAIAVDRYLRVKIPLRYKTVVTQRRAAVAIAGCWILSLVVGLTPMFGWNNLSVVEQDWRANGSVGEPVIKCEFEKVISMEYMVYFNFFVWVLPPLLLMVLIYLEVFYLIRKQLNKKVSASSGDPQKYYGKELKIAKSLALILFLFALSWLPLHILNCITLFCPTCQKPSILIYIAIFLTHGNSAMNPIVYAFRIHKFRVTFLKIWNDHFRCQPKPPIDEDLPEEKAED
Procedure, shortened: (§1)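 Rat whole-brain synaptosomal membranes were made by sucrose homogenization and 14500g pelleting. They were pretreated with adenosine deaminase (2 IU/mL, 37 °C, 30 min). Assay: membranes at 100-200 µg/mL, 2 nM R-[3H]N6-PIA, 50 mM Tris-HCl pH 7.4 with 1 mM MgCl2, 60 min at 37 °C. Compounds in DMSO. Nonspecific binding defined with 100 µM R-N6-PIA. GF/B filtration and scintillation counting. At least three runs in triplicate.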

[3] = molecular target: Adenosine A2 receptor (Rattus norvegicus) (UniProt P29276+P30543); assay: Inhibition of radioligand R[3H]-CGS 21680 binding to adenosine A2 receptors in rat striatal membrane at 20 uM concentration.; type: cell membranes; conditions: Striatum
Procedure, shortened: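 Striata from male Wistar rats (300-400 g) were homogenized in 50 mM Tris-HCl pH 7.4 with 10 mM MgCl2 and pelleted twice at 48000g. Assay: membranes at 100-200 µg/mL, 5 nM [3H]CGS 21680, 90 min at 23 °C. Nonspecific binding defined with 20 µM 2-chloroadenosine. Filtration and counting as in the A1 assay. Compounds tested at 20 µM; result expressed as % inhibition of control binding.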

[4] = molecular target: Adenosine receptors; A1 & A2 (Rattus norvegicus) (UniProt P29276+P25099+P30543); assay: Ratio of IC50 for A2 and A1 receptor binding; type: protein assay
[5] = molecular target: T2, Adenosine receptor A1 (Rattus norvegicus) (UniProt P25099); assay: Inhibition of radioligand R[3H]-N6-PIA binding to adenosine A1 receptors in rat whole brain membrane at 20 uM concentration.; type: cell membranes
T2 sequence (whole entry): T1 sequence (P25099 whole entry)
Procedure, shortened: as §1, with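 “counting. […]” for “counting.”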

Adenosine A2 receptor = Adenosine A2 receptor (Rattus norvegicus, UniProt P29276+P30543); assay: Inhibitory concentration against [3H]CGS 21680 binding to adenosine A2 receptors in rat striatal membrane
Adenosine receptor A1 [6] = molecular target: T1, Adenosine receptor A1; assay: Inhibitory concentration against R[3H]-N6-PIA binding to adenosine A1 receptors in rat whole brain membrane; type: cell membranes
Procedure, shortened: as §1, with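 “counting. […]” for “counting.”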

Compound | k' [1] | IC50 (Adenosine receptor A1 [2]) | inhibition [3] | Ratio [4] | inhibition [5] | IC50 (Adenosine A2 receptor) | IC50 (Adenosine receptor A1 [6])
CCn1c(=O)[nH]c2c(cnn2-c2ccccc2)c1=N | 4.2 | 20.1 µM | 16% | 4.1 | 58% | 81.8 µM | 
Cn1c(=O)[nH]c2c(cnn2-c2ccc(Br)cc2)c1=N | 18.9 |  | 7% |  | 34% |  | 
Cn1c(=O)[nH]c2c(cnn2-c2ccc([N+](=O)[O-])cc2)c1=N | > 36.5 |  | 0% |  | 5% |  | 
Cn1c(=O)[nH]c2c(cnn2-c2cccc([N+](=O)[O-])c2)c1=N | > 36.5 |  | 1% |  | 2% |  | 
Cn1c(=O)[nH]c2c(cnn2-c2cccc(Br)c2)c1=N | 17.5 |  | 1% |  | 40% |  | 
N=c1c2cnn(-c3ccccc3)c2[nH]c(=O)n1-c1ccccc1 | 5.1 |  | 0% |  | 25% |  | 
CCCCn1c(=O)[nH]c2c(cnn2-c2ccccc2)c1=N | 18.5 | 9.6 µM | 21% | 2.6 | 72% | 24.8 µM | 
CCn1c(=O)[nH]c2c(cnn2-c2cccc(Cl)c2)c1=N | 21.9 | 19.8 µM | 24% | 1.2 | 70% | 23.5 µM | 
Cn1c(=O)[nH]c2c(cnn2-c2cccc(N)c2)c1=N | 0.7 |  | 0% |  | 0% |  | 
Cn1c(=O)[nH]c2c(cnn2-c2ccc(Cl)cc2)c1=N | 13.6 |  | 0% |  | 37% |  | 
Cn1c(=O)[nH]c2c(cnn2-c2cc(Cl)cc(Cl)c2)c1=N | > 36.5 |  | 0% |  | 29% |  | 
CCCn1c(=O)[nH]c2c(cnn2-c2ccccc2)c1=N | 7.5 | 50.7 µM | 7% | 1 | 52% | 50.2 µM | 
CCCn1c(=O)[nH]c2c(cnn2-c2cccc(Cl)c2)c1=N | > 36.5 | 14.6 µM | 35% | 3.2 | 68% | 47.3 µM | 
Cn1c(=O)[nH]c2c(cnn2C)c1=N | 0.1 |  | 0% |  | 6% |  | 
Cn1c(=O)[nH]c2c(cnn2-c2ccc(N)cc2)c1=N | 0.3 |  | 0% |  | 0% |  | 
Cn1c(=O)[nH]c2c(cnn2-c2cccc(Cl)c2)c1=N | 14.2 |  | 29% |  | 53% |  | 16.5 µM
CCCCn1c(=O)[nH]c2c(cnn2-c2cccc(Cl)c2)c1=N | > 36.5 |  | 38% |  | 58% | 19.2 µM | 
CCCn1ncc2c(=N)n(C)c(=O)[nH]c21 | 0.8 |  | 0% |  | 5% |  | 

Results, then the molecule that gave them:

k' [1] | IC50 (Adenosine receptor A1 [2]) | inhibition [3] | Ratio [4] | inhibition [5] | IC50 (Adenosine A2 receptor) | IC50 (Adenosine receptor A1 [6]) | Compound
5.8 |  | 22% |  | 44% |  |  | Cn1c(=O)[nH]c2c(cnn2-c2cccc(F)c2)c1=N
4.1 |  | 0% |  | 26% |  |  | Cn1c(=O)[nH]c2c(cnn2-c2ccc(F)cc2)c1=N
1.7 |  | 0% |  | 7% |  |  | Cn1c(=O)[nH]c2c(cnn2-c2ccccc2Cl)c1=N
2.6 |  | 7% |  | 30% |  |  | Cn1c(=O)[nH]c2c(cnn2-c2ccccc2)c1=N
4.8 |  | 3% |  | 1% |  |  | Cn1c(=O)[nH]c2c(cnn2-c2cc(Cl)ccc2Cl)c1=N
7.1 |  | 0% |  | 9% |  |  | Cn1c(=O)[nH]c2c(cnn2-c2ccc(Cl)cc2Cl)c1=N
0.8 |  | 0% |  | 0% |  |  | Cn1c(=O)[nH]c2c(cnn2-c2ccccc2N)c1=N
1.8 |  | 0% |  | 6% |  |  | Cn1c(=O)[nH]c2c(cnn2-c2ccccc2Br)c1=N
1.1 |  | 0% |  | 8% |  |  | Cn1c(=O)[nH]c2c(cnn2-c2ccccc2F)c1=N
0.9 |  | 7% |  | 5% |  |  | Cn1c(=O)[nH]c2c(cnn2-c2ccccc2[N+](=O)[O-])c1=N
